In ChEMBL document CHEMBL1125037, “Synthesis and antihypertensive activity of 4-(1,2-dihydro-2-oxo-1-pyridyl)-2H-1-benzopyrans and related compounds, new potassium channel activators” (1990):

These compounds were tested on Rattus norvegicus (assay: Antihypertensive effect after 1 mg/kg (po) administration in conscious spontaneously hypertensive rat (over a time period of 0-210 minutes).).
Assay type: functional
Method in brief: (§1)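 Male Okamoto-strain SHR (280-330 g, blood pressure >180 mmHg), conscious and unrestrained, given 1 mg/kg orally as a screening dose. Mean arterial pressure was recorded directly and continuously via an aortic catheter from 1 h before to 3.5 h after dosing. The effect is the mean of the maximum individual changes over 3.5 h; N ≥ 3.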
For CC1(C)C=C(n2cc([N+](=O)[O-])ccc2=O)c2cc(C#N)ccc2O1, the “Max fall in blood pressure” value was 27 mmHg. CC1(C)Oc2ccc(/C=C/C#N)cc2[C@@H](n2ccccc2=O)[C@@H]1O was tested, and the “Max fall in blood pressure” value was 25 mmHg. In the case of CC1(C)Oc2ccc(C(=N)S)cc2C(N2CCCC2=O)[C@@H]1O (some centres undefined), the “Max fall in blood pressure” value is reported as 22 mmHg. With O=c1ccccn1C1=CC2(CCCCC2)Oc2ccc([N+](=O)[O-])cc21 the “Max fall in blood pressure” value was 22 mmHg. For CC(=O)c1ccc2c(c1)[C@@H](n1ccccc1=O)[C@H](O)C(C)(C)O2, the “Max fall in blood pressure” value was 38 mmHg. With CC1(C)Oc2ccc(C#N)cc2C(n2cnccc2=O)[C@@H]1O (some centres undefined) the “Max fall in blood pressure” value was 19 mmHg. With CC1(C)Oc2ccc(C#N)cc2[C@@H](n2cc([N+](=O)[O-])ccc2=O)[C@@H]1O the “Max fall in blood pressure” value was 23 mmHg. In the case of CC1(C)Oc2ccc(C#N)cc2C(n2ccccc2=O)C1=O (centres undefined), the “Max fall in blood pressure” value is reported as 20 mmHg. With CC1(C)Oc2ccc(C#N)cc2[C@@H](n2cc(Cl)ccc2=O)[C@@H]1O the “Max fall in blood pressure” value was 37 mmHg. With CC1(C)C=C(n2ccc(=O)[nH]c2=O)c2cc(C#N)ccc2O1 the “Max fall in blood pressure” value was 23 mmHg. For CCOC(=O)c1ccc(=O)n(C2c3cc(C#N)ccc3OC(C)(C)[C@H]2O)n1 (some centres undefined), the “Max fall in blood pressure” value was 24 mmHg. CC(=O)OC1=C(n2ccccc2=O)c2cc(C#N)ccc2OC1(C)C was tested, and the “Max fall in blood pressure” value was 21 mmHg. For CC1(C)C=C(n2ccccc2=O)c2cc(C(=N)S)ccc2O1, the “Max fall in blood pressure” value was 23 mmHg. In the case of CC1(C)Oc2ccc(-c3ccncc3)cc2[C@@H](n2ccccc2=O)[C@@H]1O, the “Max fall in blood pressure” value is reported as 24 mmHg. For CC1(C)Oc2ccc(C#N)cc2C(N2CCCCS2(=O)=O)[C@@H]1O (some centres undefined), the “Max fall in blood pressure” value was 30 mmHg. In the case of CC1(C)Oc2ccc(C#N)cc2C(n2ncc3ccccc3c2=O)[C@@H]1O (some centres undefined), the “Max fall in blood pressure” value is reported as 38 mmHg. With CC1(C)C=C(n2ccc(=O)cc2)c2cc(C#N)ccc2O1 the “Max fall in blood pressure” value was 48 mmHg. COC(=O)c1ccc2c(c1)[C@@H](n1ccccc1=O)[C@H](O)C(C)(C)O2 was tested, and the “Max fall in blood pressure” value was 49 mmHg. CC1(C)Oc2ccc(C#N)cc2[C@@H](n2cccc(C(=O)O)c2=O)[C@@H]1O was tested, and the “Max fall in blood pressure” value was 24 mmHg. For CC1(C)C=C(N2CCCCS2(=O)=O)c2cc(C#N)ccc2O1, the “Max fall in blood pressure” value was 25 mmHg. In the case of CC1(C)C=C(n2ccccc2=O)c2cc(C=O)ccc2O1, the “Max fall in blood pressure” value is reported as 35 mmHg. For N#Cc1ccc2c(c1)C(n1ccccc1=O)=CC1(CCCC1)O2, the “Max fall in blood pressure” value was 26 mmHg. In the case of CC1(C)C=C(n2ncccc2=O)c2cc(C#N)ccc2O1, the “Max fall in blood pressure” value is reported as 23 mmHg. CC1(C)Oc2ccc(C#N)cc2[C@H](n2ccccc2=O)[C@@H]1O was tested, and the “Max fall in blood pressure” value was 26 mmHg. CC1(C)Oc2ccc(C#N)cc2C(n2cccnc2=O)[C@@H]1O (some centres undefined) was tested, and the “Max fall in blood pressure” value was 20 mmHg. For CC1(C)Oc2ccc(C#N)cc2C(n2ccc3ccccc3c2=O)[C@@H]1O (some centres undefined), the “Max fall in blood pressure” value was 24 mmHg. In the case of CC1(C)C=C(n2cc(Cl)ccc2=O)c2cc(C#N)ccc2O1, the “Max fall in blood pressure” value is reported as 23 mmHg. With CC1(C)Oc2ccc(C#N)cc2C(n2ccc(=O)nc2)[C@@H]1O (some centres undefined) the “Max fall in blood pressure” value was 18 mmHg. In the case of CC1(C)Oc2ccc(-c3ccncc3)cc2C(N2CCCC2=O)[C@@H]1O (some centres undefined), the “Max fall in blood pressure” value is reported as 20 mmHg. With CC(=O)Nc1cccn([C@@H]2c3cc(C#N)ccc3OC(C)(C)[C@H]2O)c1=O the “Max fall in blood pressure” value was 22 mmHg. In the case of COC1=C(n2ccccc2=O)c2cc(C#N)ccc2OC1(C)C, the “Max fall in blood pressure” value is reported as 22 mmHg. CC1(C)Oc2ccc(C#N)cc2C(n2ccc(=O)cc2)[C@@H]1O (some centres undefined) was tested, and the “Max fall in blood pressure” value was 21 mmHg. With CC1(C)Oc2ccc(C#N)cc2[C@@H](n2cc(N)ccc2=O)[C@@H]1O the “Max fall in blood pressure” value was 34 mmHg. CC1(C)Oc2ccc(/N=C/c3ccc([N+](=O)[O-])cc3)cc2C(N2CCCC2=O)[C@@H]1O (some centres undefined) was tested, and the “Max fall in blood pressure” value was 26 mmHg.

What follows are compounds tested on Rattus norvegicus (assay: Antihypertensive effect after 1 mg/kg (po) administration in conscious spontaneously hypertensive rat (over a time period of 0-210 min).).
Assay type: functional, organism-based
Design: dose 1 mg/kg
Method in brief: as §1
In the case of CC1(C)Oc2ccc(C#N)cc2[C@@H](N2CCCCC2=N)[C@@H]1O, the “Max fall in blood pressure” value is reported as “Not significant”. CC1(C)Oc2ccc(C#N)cc2C(n2ccc(=O)[nH]c2=O)[C@@H]1O (some centres undefined) was tested, and the “Max fall in blood pressure” value was “Not significant”. For CC1(C)C=C(n2ccccc2=O)c2cc(C(N)=O)ccc2O1, the “Max fall in blood pressure” value was “Not significant”. CC1(C)Oc2ccc(C(N)=O)cc2[C@]2(n3ccccc3=O)O[C@H]12 was tested, and the “Max fall in blood pressure” value was “Not significant”. For CC1(C)Oc2ccc(-c3nn[nH]n3)cc2C(N2CCCC2=O)[C@@H]1O (some centres undefined), the “Max fall in blood pressure” value was “Not significant”. CC1(C)C=C(n2ccc3ccccc3c2=O)c2cc(C#N)ccc2O1 was tested, and the “Max fall in blood pressure” value was “Not significant”. With N#Cc1ccc2c(c1)[C@@H](n1ccccc1=O)[C@H](O)C1(CCCC1)O2 the “Max fall in blood pressure” value was “Not significant”. In the case of CN(C)c1cccn([C@@H]2c3cc(C#N)ccc3OC(C)(C)[C@H]2O)c1=O, the “Max fall in blood pressure” value is reported as “Not significant”. With CC1(C)Oc2ccc(C#N)cc2[C@@H](n2cccc(N)c2=O)[C@@H]1O the “Max fall in blood pressure” value was “Not significant”. For CC1(C)Oc2ccc(C#N)cc2[C@@H](n2ccc(OCc3ccccc3)cc2=O)[C@@H]1O, the “Max fall in blood pressure” value was “Not significant”. CC1(C)Oc2ccc(C(=N)S)cc2[C@@H](n2ccccc2=O)[C@@H]1O was tested, and the “Max fall in blood pressure” value was “Not significant”. O=c1ccccn1[C@@H]1c2cc([N+](=O)[O-])ccc2OC2(CCCC2)[C@H]1O was tested, and the “Max fall in blood pressure” value was “Not significant”. In the case of COC(=O)c1ccc2c(c1)C(n1ccccc1=O)C(=O)C(C)(C)O2 (centres undefined), the “Max fall in blood pressure” value is reported as “Not significant”. In the case of CC1(C)Oc2ccc(C#N)cc2[C@@H](n2cc(C(=O)O)ccc2=O)[C@@H]1O, the “Max fall in blood pressure” value is reported as “Not significant”. For CC1(C)C=C(n2cc(Br)cc(Br)c2=O)c2cc(C#N)ccc2O1, the “Max fall in blood pressure” value was “Not significant”. In the case of CC1(C)Oc2ccc(C#N)cc2[C@@H](n2cccc([N+](=O)[O-])c2=O)[C@@H]1O, the “Max fall in blood pressure” value is reported as “Not significant”. CCOc1ccn([C@@H]2c3cc(C#N)ccc3OC(C)(C)[C@H]2O)c(=O)c1 was tested, and the “Max fall in blood pressure” value was “Not significant”. CC1(C)Oc2ccc(C#N)cc2[C@@H](n2cc(Cl)cc(Cl)c2=O)[C@@H]1O was tested, and the “Max fall in blood pressure” value was “Not significant”. With CC1(C)Oc2ccc(C#N)cc2C(n2cc(Cl)c(=O)c(Cl)c2)[C@@H]1O (some centres undefined) the “Max fall in blood pressure” value was “Not significant”. With CC1(C)C=C(n2cc(Cl)cc(Cl)c2=O)c2cc(C#N)ccc2O1 the “Max fall in blood pressure” value was “Not significant”. With Cc1csc(Nc2ccc3c(c2)C(N2CCCC2=O)[C@H](O)C(C)(C)O3)n1 (some centres undefined) the “Max fall in blood pressure” value was “Not significant”. With CC1(C)CC(n2ccc(=O)cc2)c2cc(C#N)ccc2O1 (centres undefined) the “Max fall in blood pressure” value was “Not significant”. For CC1(C)Oc2ccc(C#N)cc2[C@@H](n2cc(Br)cc(Br)c2=O)[C@@H]1O, the “Max fall in blood pressure” value was “Not significant”. For CC(=O)Nc1ccc(=O)n([C@@H]2c3cc(C#N)ccc3OC(C)(C)[C@H]2O)c1, the “Max fall in blood pressure” value was “Not significant”. For CC1(C)Oc2ccc(C#N)cc2C(N2CCC(=O)CC2)[C@@H]1O (some centres undefined), the “Max fall in blood pressure” value was “Not significant”. With COc1cccn([C@@H]2c3cc(C#N)ccc3OC(C)(C)[C@H]2O)c1=O the “Max fall in blood pressure” value was “Not significant”. For CC1(C)Oc2ccc(C#N)cc2[C@@H](N2CCC/C2=N\C(=O)c2ccncc2)[C@@H]1O, the “Max fall in blood pressure” value was “Not significant”. In the case of CC1(C)Oc2ccc(C3=NCCN3)cc2C(N2CCCC2=O)[C@@H]1O (some centres undefined), the “Max fall in blood pressure” value is reported as “Not significant”. With CC1(C)Oc2ccc(-c3nc4cc[nH]cc-4n3)cc2C(N2CCCC2=O)[C@@H]1O (some centres undefined) the “Max fall in blood pressure” value was “Not significant”. With CC1(C)Oc2ccc(/C=C/c3ccc(C#N)cc3)cc2[C@@H](n2ccccc2=O)[C@@H]1O the “Max fall in blood pressure” value was “Not significant”. CC1(C)Oc2ccc(NC(=N)S)cc2C(N2CCCC2=O)[C@@H]1O (some centres undefined) was tested, and the “Max fall in blood pressure” value was “Not significant”. In the case of CC1(C)C=C(n2cc(Cl)c(=O)c(Cl)c2)c2cc(C#N)ccc2O1, the “Max fall in blood pressure” value is reported as “Not significant”. CC1(C)Oc2ccc(Br)cc2[C@@H](n2ccccc2=O)[C@@H]1O was tested, and the “Max fall in blood pressure” value was “Not significant”. O=c1ccccn1C1=CC2(CCCC2)Oc2ccc([N+](=O)[O-])cc21 was tested, and the “Max fall in blood pressure” value was “Not significant”. For CC1(C)Oc2ccc([N+](=O)[O-])cc2[C@@H](N2CCCC2=N)[C@@H]1O, the “Max fall in blood pressure” value was “Not significant”. CC(=O)Oc1cccn([C@@H]2c3cc(C#N)ccc3OC(C)(C)[C@H]2O)c1=O was tested, and the “Max fall in blood pressure” value was “Not significant”. Cc1coc(-c2ccc3c(c2)C(N2CCCC2=O)[C@H](O)C(C)(C)O3)n1 (some centres undefined) was tested, and the “Max fall in blood pressure” value was “Not significant”. In the case of CCOC(=O)c1ccc2c(c1)[C@@H](n1ccccc1=O)[C@H](O)C(C)(C)O2, the “Max fall in blood pressure” value is reported as “Not significant”. With CC1(C)Oc2ccc(-c3nc4ccccc4[nH]3)cc2C(N2CCCC2=O)[C@@H]1O (some centres undefined) the “Max fall in blood pressure” value was “Not significant”. For CC1(C)Oc2ccc(/N=C/c3ccc(C#N)cc3)cc2C(N2CCCC2=O)[C@@H]1O (some centres undefined), the “Max fall in blood pressure” value was “Not significant”. For O=c1ccccn1[C@@H]1c2cc([N+](=O)[O-])ccc2OC2(CCCCC2)[C@H]1O, the “Max fall in blood pressure” value was “Not significant”. N#Cc1ccc2c(c1)[C@@H](n1ccccc1=O)[C@H](O)C1(CCCCC1)O2 was tested, and the “Max fall in blood pressure” value was “Not significant”. With CC(=O)Nc1ccc(=O)n(C2=CC(C)(C)Oc3ccc(C#N)cc32)c1 the “Max fall in blood pressure” value was “Not significant”. In the case of CC1(C)C=C(n2ccc(OCc3ccccc3)cc2=O)c2cc(C#N)ccc2O1, the “Max fall in blood pressure” value is reported as “Not significant”. For Cc1csc(-c2ccc3c(c2)C(N2CCCC2=O)[C@H](O)C(C)(C)O3)n1 (some centres undefined), the “Max fall in blood pressure” value was “Not significant”. For CC1(C)C=C(n2ccccc2=O)c2cc(-c3ccncc3)ccc2O1, the “Max fall in blood pressure” value was “Not significant”. For CC1(C)Oc2ccc(-c3nc4ccc[nH]c-4n3)cc2C(N2CCCC2=O)[C@@H]1O (some centres undefined), the “Max fall in blood pressure” value was “Not significant”. For N#Cc1ccc2c(c1)C(n1ccccc1=O)=CC1(CCCCC1)O2, the “Max fall in blood pressure” value was “Not significant”. CC1(C)Oc2ccc(C=O)cc2[C@@H](n2ccccc2=O)[C@@H]1O was tested, and the “Max fall in blood pressure” value was “Not significant”. With CC1(C)Oc2ccc(/N=C/c3ccc(Cl)cc3Cl)cc2C(N2CCCC2=O)[C@@H]1O (some centres undefined) the “Max fall in blood pressure” value was “Not significant”.
